“And” between values parts separate entries of the source, which are not always exact repeats. Equal values may be shown once.
Experiments:
Type in all cases: functional, cell-based
HL-60 = assay: Cytotoxicity against human HL60 cells after 48 hrs by MTT assay
In short: (§1)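 HL-60 (promyelocytic) and NALM-6 (lymphoblastic) cells grown in RPMI 1640 with 10% heat-inactivated FBS, streptomycin and penicillin, 37 °C, 5% CO2. Exponentially growing cells seeded at 8×10^3/well. Compounds prepared fresh from DMSO stocks and tested at 10^-7 to 10^-3 M for 46 h, then MTT 2 h. Formazan dissolved in 20% SDS/50% DMF pH 4.7, absorbance 562 and 630 nm. IC50 taken from concentration-response curves, means of at least 6 repeats ± SD.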

NALM-6 = assay: Cytotoxicity against human NALM6 cells after 48 hrs by MTT assay; in short: as §1
L1210 = assay: Cytotoxicity against mouse L1210 cells after 48 hrs by tetrazolium dye method

| Compound | IC50 (HL-60; Homo sapiens, HL-60, 48 h) | IC50 (NALM-6; Homo sapiens, NALM-6, 48 h) | IC50 (L1210; Mus musculus, L1210, 48 h) | IC50 (HL-60; hl-60) | IC50 (L1210; l1210) | IC50 (NALM-6; nalm-6) |
| --- | --- | --- | --- | --- | --- | --- |
| C=C1CC(c2ccccc2)N(C)C1=O (configuration not stated) | 989 µM | 553 µM | > 50 µM |  |  |  |
| C=C1C(=O)OC(c2ccc(Br)cc2)C1C (configuration not stated) |  |  |  | 41.8 µM and 5.05 µM | 7.5 µM and 1.55 µM |  |
| C=C1C(=O)OC(c2ccc(OC)cc2)C1C (configuration not stated) |  |  |  | 37.9 µM and 5.69 µM | 14.2 µM and 3.65 µM | 38.6 µM and 5.23 µM |
| C=C1CC(c2ccc(Br)cc2)N(C)C1=O (configuration not stated) | 220 µM | 141 µM | > 50 µM |  |  |  |
| C=C1CC(c2ccc(Br)cc2)OC1=O (configuration not stated) | 20.3 µM | 85.3 µM | 1.3 µM |  |  |  |
| CC(C)/C=C1\CC(c2ccccc2)N(C)C1=O (configuration not stated) | 81.3 µM | 351 µM | > 50 µM |  |  |  |
| C=C1CC(c2ccc(OC)cc2)N(C)C1=O (configuration not stated) | 611 µM | 523 µM | > 50 µM |  |  |  |
| C=C1CC(c2cccc3ccccc23)OC1=O (configuration not stated) | 4.42 µM | 3.86 µM | 4.3 µM |  |  |  |
| CC(C)/C=C1/CC(c2ccccc2)OC1=O (configuration not stated) | 159 µM | 483 µM | > 50 µM |  |  |  |
| C=C1C(=O)OC(c2ccccc2)C1C (configuration not stated) | 8.97 µM | 7.91 µM |  | 8.97 µM | 4 µM and 28 µM | 7.91 µM |
| O=C1OC(c2ccccc2)C/C1=C\c1ccccc1 (configuration not stated) | > 1000 µM | 497 µM | > 50 µM |  |  |  |
| C=C1CC(c2ccccc2)OC1=O (configuration not stated) | 36.9 µM | 9.13 µM | 1.4 µM |  |  |  |
